Data on one compound can be found in ChEMBL document CHEMBL1649111, “Restoration of susceptibility of intracellular methicillin-resistant Staphylococcus aureus to beta-lactams: comparison of strains, cells, and antibiotics” (Antimicrob Agents Chemother, 2008).

Test [1] concerns Staphylococcus aureus. Description: Bacteriostatic activity against Panton-valentine leukocidin positive community acquired methicillin-resistant Staphylococcus aureus N4042228 infected in human THP-1 cells assessed as decrease in bacterial growth after 24 hrs at pH 5.5. In kind it is functional. In outline: (§1)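 Human THP-1 macrophages infected with each S. aureus strain. Cloxacillin added extracellularly at about 0.01× to 100× the broth MIC measured at pH 5.5, with gentamicin 0.5 mg/liter to stop extracellular growth. Incubated 24 h. CFU counted per mg cell protein as change from the post-phagocytosis inoculum, n = 3. Emin, Emax and EC50 from a Hill fit; static concentration by graphical interpolation.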

In test [2] the test system is Staphylococcus aureus. Description: Bacteriostatic activity against intracellular beta-lactamase negative methicillin-susceptible Staphylococcus aureus ATCC 25923 infected in human keratinocytes assessed as decrease in bacterial growth after 24 hrs at pH 7.4. The format is functional. In outline:
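Primary human skin keratinocytes or Calu-3 bronchial epithelial cells infected with MSSA ATCC 25923 at 5 × 10⁷ to 1 × 10⁸ bacteria/ml, 2 h internalization. Postphagocytosis inoculum 1.5 × 10⁶ to 3.0 × 10⁶ CFU/mg protein. Cloxacillin concentration range for 24 h; CFU/mg protein change vs. inoculum (n = 3). Hill fit gives Emin/Emax; static concentration by graphical interpolation.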

Test [3] concerns Staphylococcus aureus. Description: Bacteriostatic activity against beta-lactamase negative methicillin-susceptible Staphylococcus aureus ATCC 25923 infected in human THP-1 cells assessed as decrease in bacterial growth after 24 hrs at pH 7.4. The format is functional.
The test system of test [4] is Staphylococcus aureus. Description: Antimicrobial activity against hospital acquired methicillin-resistant Staphylococcus aureus N4120032 obtained from wound infection of patient by broth microdilution method at pH 7.4. The format is functional. In outline:
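Minimal inhibitory concentration by broth microdilution at pH 7.4, read in mg/liter. The MRSA genotype was confirmed by mecA PCR, and the SCCmec subgroup was assigned by multiplex PCR.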
In general terms: Dilution methods test growth across graded concentrations, often in twofold steps.

In test [5] the test system is Staphylococcus aureus. Description: Antimicrobial activity against Panton-valentine leukocidin positive community acquired methicillin-resistant Staphylococcus aureus N4090440 obtained from wound infection of patient infected in human THP-1 cells assessed as decrease in bacterial count from original inoculum at high compound concentration after 24 hrs at pH 5.5. In kind it is functional. The procedure, abridged: (§2)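 Bacteria phagocytosed by unactivated human THP-1 macrophages, then incubated 24 h with extracellular antibiotic at about 0.01× to 100× the pH 5.5 broth MIC. CFU per mg cell protein counted against the original inoculum, n = 3. A Hill-equation fit (slope factor 1) gave Emin and Emax, extrapolated to infinitely low and high concentration, and EC50. Static concentration was graphically interpolated.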

The test system of test [6] is Staphylococcus aureus. Description: Antimicrobial activity against intracellular beta-lactamase negative methicillin-susceptible Staphylococcus aureus ATCC 25923 infected in human Calu3 cells assessed as decrease in bacterial count from original inoculum at high compound concentration after 24 hrs at pH 7.4. The format is functional, Calu-3. The procedure, abridged: (§3)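 Primary human skin keratinocytes or Calu-3 bronchial epithelial cells, given an inoculum of 5 × 10⁷ to 1 × 10⁸ bacteria/ml and 2 h for internalization. Post-phagocytosis load 1.5 × 10⁶ to 3.0 × 10⁶ CFU per mg cell protein. Cloxacillin dose range in mg/liter for 24 h, n = 3. Hill-derived Emin, Emax and EC50; static concentration interpolated.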

The subject of test [7] is Staphylococcus aureus. Description: Antimicrobial activity against hospital acquired methicillin-resistant Staphylococcus aureus N4120210 obtained from urinary tract infection of patient infected in human THP-1 cells assessed as decrease in bacterial count from original inoculum at high compound concentration after 24 hrs at pH 5.5. In kind it is functional, Urine. The procedure, abridged: as §2

Test [8] deals with Staphylococcus aureus. Description: Antimicrobial activity against intracellular hospital acquired methicillin-resistant Staphylococcus aureus ATCC 33591 infected in human keratinocytes assessed as decrease in bacterial growth after 24 hrs at pH 7.4. The format is functional, organism-based. The settings on record: ATCC 33591, 24 h. In outline: as §3
For test [9], the system named is Staphylococcus aureus. Description: Antimicrobial activity against hospital acquired methicillin-resistant and […] Staphylococcus aureus VRS2 obtained from patient with wound, skin and soft tissue infection by broth microdilution method at pH 5.5. The format is functional.
The test system of test [10] is Staphylococcus aureus. Description: Antimicrobial activity against animal acquired methicillin-resistant Staphylococcus aureus N7112046 infected in human THP-1 cells assessed as decrease in bacterial count from original inoculum at high compound concentration after 24 hrs at pH 5.5. In kind it is functional. The procedure, abridged: as §2
In test [11] the test system is Staphylococcus aureus. Description: Antimicrobial activity against intracellular hospital acquired methicillin-resistant Staphylococcus aureus ATCC 33591 infected in human keratinocytes assessed as decrease in bacterial count from original inoculum at high compound concentration after 24 hrs at pH 7.4. The format is functional. The procedure, abridged:
as §3

The subject of test [12] is Staphylococcus aureus. Description: Antimicrobial activity against hospital acquired methicillin-resistant and vancomycin-intermediate Staphylococcus aureus VRS2 obtained from wound, skin and soft tissue infection of patient infected in human THP-1 cells assessed as decrease in bacterial count from original inoculum at high compound concentration after 24 hrs at pH 5.5. In kind it is functional. The procedure, abridged:
as §1

For test [13], the system named is Staphylococcus aureus. Description: Antimicrobial activity against hospital acquired methicillin-resistant Staphylococcus aureus ATCC 33591 infected in human THP-1 cells assessed as decrease in bacterial growth after 24 hrs at pH 7.4. As to conditions: ATCC 33591, THP-1, 24 h. The format is functional, organism-based.
Test [14] relates to Staphylococcus aureus. Description: Bacteriostatic activity against constitutive beta-lactamase negative methicillin-resistant Staphylococcus aureus COL NRS100 infected in human THP-1 cells assessed as decrease in bacterial growth after 24 hrs at pH 5.5. In kind it is functional. In outline: as §1
Test [15] deals with Staphylococcus aureus. Description: Antimicrobial activity against intracellular beta-lactamase negative methicillin-susceptible Staphylococcus aureus ATCC 25923 infected in activated human THP-1 cells assessed as decrease in bacterial count from original inoculum at high compound concentration after 24 hrs at pH 7.4. The format is functional.
For test [16], the system named is Staphylococcus aureus. Description: Antimicrobial activity against intracellular hospital acquired methicillin-resistant Staphylococcus aureus ATCC 33591 infected in human keratinocytes assessed as increase in bacterial count from original inoculum at low compound concentration after 24 hrs at pH 7.4. In kind it is functional. The procedure, abridged:
as §3

The test system of test [17] is Staphylococcus aureus. Description: Bacteriostatic activity against hospital acquired methicillin-resistant Staphylococcus aureus ATCC 33591 infected in human THP-1 cells assessed as decrease in bacterial growth after 24 hrs at pH 5.5. In kind it is functional. The procedure, abridged:
as §1

In test [18] the test system is Staphylococcus aureus. Description: Bacteriostatic activity against hospital acquired methicillin-resistant Staphylococcus aureus ATCC 33591 infected in human THP-1 cells assessed as decrease in bacterial growth after 24 hrs at pH 7.4. In kind it is functional. In outline: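 THP-1 macrophages, unactivated, infected with MRSA ATCC 33591. Cloxacillin over a range of extracellular concentrations (mg/liter) with a 24-h exposure. CFU per mg cell protein as change from the original inoculum, n = 3. Hill equation fitted with slope factor 1; static concentration (no change from inoculum) read by graphical interpolation.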

The test system of test [19] is Staphylococcus aureus. Description: Bacteriostatic activity against Panton-valentine leukocidin positive community acquired methicillin-resistant Staphylococcus aureus NRS192 infected in human THP-1 cells assessed as decrease in bacterial growth after 24 hrs at pH 5.5. The format is functional. The procedure, abridged:
as §1

In test [20] the test system is Staphylococcus aureus. Description: Antimicrobial activity against intracellular hospital acquired methicillin-resistant Staphylococcus aureus ATCC 33591 infected in human Calu3 cells assessed as decrease in bacterial growth after 24 hrs at pH 7.4. In kind it is functional, organism-based. As to conditions: ATCC 33591, Calu-3, 24 h. In outline: as §3
Test [21] deals with Staphylococcus aureus. Description: Bacteriostatic activity against intracellular hospital acquired methicillin-resistant Staphylococcus aureus ATCC 33591 infected in human Calu3 cells assessed as decrease in bacterial growth after 24 hrs at pH 7.4. In kind it is functional, Calu-3. The procedure, abridged:
as §3

Test [22] concerns Staphylococcus aureus. Description: Bacteriostatic activity against animal acquired methicillin-resistant Staphylococcus aureus N7112046 infected in human THP-1 cells assessed as decrease in bacterial growth after 24 hrs at pH 5.5. In kind it is functional. In outline: as §1
Test [23] has as its system Staphylococcus aureus. Description: Antimicrobial activity against hospital acquired methicillin-resistant Staphylococcus aureus HMC546 infected in human THP-1 cells assessed as increase in bacterial count from original inoculum at low compound concentration after 24 hrs at pH 5.5. In kind it is functional. In outline: as §2

In brackets after ≈: the same amount, converted by molar mass.

The term MIC denotes the lowest concentration found to suppress growth. Read a high MIC as weaker potency. Broadly, the EC50 is the concentration at which the effect is half-maximal.

`Cc1onc(-c2ccccc2Cl)c1C(=O)N[C@@H]1C(=O)N2[C@@H]1SC(C)(C)[C@@H]2C(=O)O` [CLOXACILLIN]: the Activity in the test with Staphylococcus aureus [1] turned out to be 45.7 ×MIC; in the test with Staphylococcus aureus [2], 1.1 mg/L; in the test with Staphylococcus aureus [3] it was 0.6 mg/L; in the test on Staphylococcus aureus [14] it was 8.31 ×MIC; with Staphylococcus aureus [17], 17.8 ×MIC; with Staphylococcus aureus [18] it was 0.9 mg/L. Also, the Activity was 16.6 ×MIC with Staphylococcus aureus [19], 1 mg/L in the test on Staphylococcus aureus [21] and 17.8 ×MIC in the test on Staphylococcus aureus [22]. Also, the MIC came to 1 µg/mL (≈ 2.29 µM) against Staphylococcus aureus [4] and 0.06 µg/mL (≈ 0.138 µM) in the test with Staphylococcus aureus [9]. In addition, the log10cfu is reported as 0.45 in the test on Staphylococcus aureus [5]; 0.99 with Staphylococcus aureus [6]; 0.63 in the test with Staphylococcus aureus [7]; 0.72 in the test on Staphylococcus aureus [10]; 0.6 in the test on Staphylococcus aureus [11]; 0.78 with Staphylococcus aureus [12]. For the same compound, the log10cfu in the test on Staphylococcus aureus [15] came out at 0.9; with Staphylococcus aureus [16], 2.06; in the test with Staphylococcus aureus [23], 2.06. Also, the EC50 was 0.39 µg/mL (≈ 0.895 µM) in the test with Staphylococcus aureus [8], 0.26 µg/mL (≈ 0.596 µM) in the test on Staphylococcus aureus [13] and 0.39 µg/mL (≈ 0.895 µM) with Staphylococcus aureus [20].
